Assay results published in ChEMBL document CHEMBL4004850, “Rational design of reversible inhibitors for trehalose 6-phosphate phosphatases” (Eur J Med Chem, 2017).

Legend:
[1] = tested on: Mycobacterium tuberculosis; assay: Inhibition of Mycobacterium tuberculosis T6PP using T6P as substrate assessed as fraction of enzyme unbound with compound by measuring ratio of initial velocities of T6P substrate hydrolysis in presence and absence of compound at 1 mM after 5 mins by BioMol green dye based HTS assay
In short: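 Mt-T6PP (5–25 nM, freshly purified) in 25 mM Hepes pH 7.5, 50 mM NaCl, 5 mM MgCl₂, 5% glycerol at 25 °C. T6P at Km. Initial velocity was measured with and without 1 mM inhibitor; released phosphate read as absorbance at 625 nm after 30 min incubation. VI/V is the unbound-enzyme fraction.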

[2] = Inhibition of Mycobacterium tuberculosis T6PP using T6P as substrate by Lineweaver-Burk plot analysis
In short: (§1)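 Continuous phosphate-release assay (EnzChek, MESG/purine nucleoside phosphorylase) at 25 °C. Initial velocities of T6P hydrolysis by T6PP were taken at varied T6P with inhibitor at 0, Ki and 2×Ki. Km and Vmax come from double-reciprocal plots.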

[3] = tested on: Mycobacterium tuberculosis; assay: Inhibition of Mycobacterium tuberculosis T6PP assessed as Vmax for substrate using T6P as substrate by Lineweaver-Burk plot analysis; in short: as §1
[4] = tested on: Mycobacterium tuberculosis; assay: Inhibition of Mycobacterium tuberculosis T6PP assessed as Km for substrate using T6P as substrate at 1 mM by Lineweaver-Burk plot analysis; in short: as §1

| SMILES | Ratio [1] | also measured |
| --- | --- | --- |
| O=S(=O)(O)OC[C@H]1O[C@@H](Oc2ccc(CO)cc2)[C@H](O)[C@@H](O)[C@@H]1O | 0.85 |  |
| O=P(O)(O)OC[C@H]1O[C@@H](Oc2ccccc2)[C@H](O)[C@@H](O)[C@@H]1O | 0.94 |  |
| OC[C@H]1O[C@@H](Nc2ccccc2)[C@H](O)[C@@H](O)[C@@H]1O | 0.88 |  |
| CCCCCCc1ccc(O[C@@H]2O[C@H](COS(=O)(=O)O)[C@@H](O)[C@H](O)[C@H]2O)cc1 |  | Ki [2]: > 400 µM |
| Nc1ccc(O[C@@H]2O[C@H](COS(=O)(=O)O)[C@@H](O)[C@H](O)[C@H]2O)cc1 | 1 |  |
| O=S(=O)(O)OC[C@H]1O[C@@H](Oc2cccc3ccccc23)[C@H](O)[C@@H](O)[C@@H]1O | 0.85 |  |
| O=S(=O)(O)OCc1cccc(O[C@@H]2O[C@H](CO)[C@@H](O)[C@H](O)[C@H]2O)c1 | 0.96 |  |
| NS(=O)(=O)OCc1cccc(N[C@@H]2O[C@H](CO)[C@@H](O)[C@H](O)[C@H]2O)c1 | 1.17 |  |
| CCCCCCCCO[C@@H]1O[C@H](COS(=O)(=O)O)[C@@H](O)[C@H](O)[C@H]1O | 0.83 |  |
| O=S(=O)(O)OC[C@H]1O[C@H](O[C@H]2O[C@H](CO)[C@@H](O)[C@H](O)[C@H]2O)[C@H](O)[C@@H](O)[C@@H]1O | 0.43 | Ki [2]: 130 µM |
| CO[C@H]1O[C@H](COS(=O)(=O)O)[C@@H](OCc2ccccc2)[C@H](O)[C@H]1O | 1.11 |  |
| CCCCCCCCc1ccc(O[C@H]2O[C@H](COS(=O)(=O)O)[C@@H](O)[C@H](O)[C@H]2O)cc1 |  | Ki [2]: 100 µM |
| O=S(=O)(O)OC[C@H]1O[C@H](OCc2ccccc2)[C@H](O)[C@@H](O)[C@@H]1O | 0.83 |  |
| O=Cc1ccccc1O[C@@H]1O[C@H](COS(=O)(=O)O)[C@@H](O)[C@H](O)[C@H]1O | 1.17 |  |
| O=S(=O)(O)OC[C@H]1O[C@@H](Oc2ccccc2CO)[C@H](O)[C@@H](O)[C@@H]1O | 0.89 |  |
| OC[C@H]1O[C@@H](NC(=S)Nc2ccccc2)[C@H](O)[C@@H](O)[C@@H]1O | 1.04 |  |
| O=S(=O)(O)OC[C@H]1O[C@@H](Oc2cccc(CO)c2)[C@H](O)[C@@H](O)[C@@H]1O | 0.69 |  |
| O=[N+]([O-])c1ccc(O[C@@H]2O[C@H](COS(=O)(=O)O)[C@@H](O)[C@H](O)[C@H]2O)cc1 | 1.27 |  |
| O=S(=O)(O)OC[C@H]1O[C@@H](n2cc(-c3ccccc3)nn2)[C@H](O)[C@@H](O)[C@@H]1O | 0.98 |  |

| SMILES | Ratio [1] | also measured |
| --- | --- | --- |
| CCCCCCCCc1ccc(O[C@@H]2O[C@H](COS(=O)(=O)O)[C@@H](O)[C@H](O)[C@H]2O)cc1 | 0.42 | Ki [2]: > 300 µM |
| CO[C@H]1O[C@H](COS(=O)(=O)O)[C@@H](O)[C@H](O)[C@H]1OCc1ccccc1 | 1.01 |  |
| CC(=O)Nc1ccc(O[C@@H]2O[C@H](COS(=O)(=O)O)[C@@H](O)[C@H](O)[C@H]2O)cc1 | 0.94 |  |
| OC[C@H]1O[C@@H](n2cc(-c3ccccc3)nn2)[C@H](O)[C@@H](O)[C@@H]1O | 0.95 |  |
| O=Cc1ccc(O[C@@H]2O[C@H](COS(=O)(=O)O)[C@@H](O)[C@H](O)[C@H]2O)cc1 | 0.87 |  |
| O=Cc1cccc(O[C@@H]2O[C@H](COS(=O)(=O)O)[C@@H](O)[C@H](O)[C@H]2O)c1 | 0.67 | Ki [2]: 1700 µM; Vmax [3]: 0.247 µM/s; Km [4]: 712 µM |
| O=S(=O)(O)OC[C@H]1O[C@H](Oc2ccccc2)[C@H](O)[C@@H](O)[C@@H]1O | 1.17 |  |
| O=S(=O)(O)OC[C@H]1O[C@H](O)[C@H](O)[C@@H](O)[C@@H]1O | 0.97 |  |
| CCCCCCc1ccc(O[C@H]2O[C@H](COS(=O)(=O)O)[C@@H](O)[C@H](O)[C@H]2O)cc1 |  | Ki [2]: > 400 µM |
| OC[C@H]1O[C@H](O[C@H]2O[C@H](CO)[C@@H](O)[C@H](O)[C@H]2O)[C@H](O)[C@@H](O)[C@@H]1O [TREHALOSE] | 0.83 |  |
| O=S(=O)(O)OC[C@H]1O[C@@H](Oc2ccc(-c3ccccc3)cc2)[C@H](O)[C@@H](O)[C@@H]1O | 0.58 | Ki [2]: 1600 µM; Vmax [3]: 0.0271 µM/s; Km [4]: 838 µM |
| CO[C@H]1O[C@H](COS(=O)(=O)O)[C@@H](O)[C@H](O)[C@H]1O | 0.91 |  |
| O=S(=O)(O)OC[C@H]1O[C@@H](Oc2ccc(F)c(F)c2)[C@H](O)[C@@H](O)[C@@H]1O | 0.8 |  |
| OC[C@H]1O[C@@H](Oc2ccccc2)[C@H](O)[C@@H](O)[C@@H]1O | 0.81 |  |
| O=S(=O)(O)OC[C@H]1O[C@@H](Oc2ccccc2)[C@H](O)[C@@H](O)[C@@H]1O | 0.94 |  |
| COc1cc(C=O)cc(OC)c1O[C@@H]1O[C@H](COS(=O)(=O)O)[C@@H](O)[C@H](O)[C@H]1O | 1.09 |  |
| OC[C@H]1O[C@H](Oc2ccccc2)[C@H](O)[C@@H](O)[C@@H]1O | 0.88 |  |
| CO[C@H]1O[C@H](COS(=O)(=O)O)[C@@H](O)[C@H](OCc2ccccc2)[C@H]1O | 1.16 |  |
